The values that follow come from ChEMBL document CHEMBL1765020, “Synthesis and structure-affinity relationships of novel dibenzylideneacetone derivatives as probes for β-amyloid plaques” (J Med Chem, 2011).

Structures are written as SMILES. Active and inactive are the calls of the source. The rule behind the calls is not given here.

Experiment [1] in a line: Displacement of [125I]IMPY from amyloid beta (1 to 42) aggregate after 2 hrs by gamma counting. A digest of the protocol: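 Competition binding in 1 mL PBS (0.2 M, pH 7.4). Aggregated Aβ1-42 fibrils (60 nM final) with [125I]IMPY and inhibitor at 10^-5 to 10^-10 M, added in ethanol. Nonspecific binding was defined with 1 μM IMPY. Incubated 2 h at 37 °C with shaking, then vacuum-filtered through glass fibre filters and the bound fraction gamma-counted. IC50 was converted to Ki by Cheng-Prusoff; triplicate, mean ± SD.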

Experiment [2] deals with Amyloid-beta precursor protein (Homo sapiens) (UniProt P05067). Nature of the experiment: Binding affinity to amyloid beta (1 to 42) aggregate in cortex of Alzheimer disease patient brain by autoradiography. As to conditions: tested as the 125I-labelled form. Summed up:
(§1)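 Human postmortem temporal-lobe paraffin sections were used: AD patient and normal control (person). They were deparaffinized (xylene, graded ethanol), held 30 min in PBS 0.2 M pH 7.4, incubated 1 h at room temperature with radiotracer (5 μCi/100 μL), washed 3 min in 40% ethanol, rinsed, dried and exposed to an imaging plate overnight.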

Experiment [3] has the same target. The experiment is described as follows: Binding affinity to amyloid beta (1 to 42) aggregate in white matter of Alzheimer disease patient brain by autoradiography. As to conditions: tested as the 125I-labelled form. Type of experiment: tissue-based. Summed up:
as §1

Experiment [4] has the same target. Nature of the experiment: Binding affinity to amyloid beta (1 to 42) aggregate in cortex of Alzheimer disease patient brain by immunohistochemical staining using amyloid beta antibody BC05. As to conditions: tested as the 125I-labelled form. Summed up:
(§2)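 Plaque presence and location in the AD patient temporal-lobe sections were confirmed by immunohistochemistry with monoclonal anti-Aβ1-42 antibody BC05.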

Experiment [5] shares this target. The experiment is described as follows: Binding affinity to amyloid beta (1 to 42) aggregate in white matter of Alzheimer disease patient brain by immunohistochemical staining using amyloid beta antibody BC05. Type of experiment: tissue-based. As to conditions: tested as the 125I-labelled form. Summed up: as §2
The species named for experiment [6] is Mus musculus. The experiment is described as follows: Binding affinity to amyloid beta (1 to 42) aggregate in APP/PS1 transgenic C57BL/6 mouse brain after 1 hr by autoradiography. Type of experiment: tissue-based. As to conditions: C57BL6, tested as the 18F-labelled form. Summed up: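 Paraffin brain sections from 12-month-old male C57BL6-APP/PS1 mice, with wild-type male C57BL6 controls, were deparaffinized through xylene and graded ethanol, then held 30 min in PBS (0.2 M, pH 7.4). Sections were incubated 1 h at room temperature with radiotracer (5 μCi/100 μL), washed 3 min in 40% ethanol, rinsed in water, dried and exposed to an imaging plate overnight.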

The species entered for experiment [7] is Mus musculus. Nature of the experiment: Binding affinity to amyloid beta (1 to 42) aggregate in APP/PS1 transgenic C57BL/6 mouse brain by Thioflavin S fluorescent staining assay. The experiment is classed as tissue-based. As to conditions: C57BL6, tested as the 18F-labelled form. A digest of the protocol:
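The same Tg mouse sections used for autoradiography were stained with thioflavin S to locate plaques. Fluorescence was viewed by microscope: excitation 400–440 nm, dichroic 455 nm, long-pass 470 nm.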

For experiment [8], the target named is Amyloid-beta precursor protein (Homo sapiens) (UniProt P05067). The experiment is described as follows: Binding affinity to amyloid beta (1 to 42) aggregate in Alzheimer disease patient brain by immunohistochemical staining using amyloid beta antibody. As to conditions: tested as the 18F-labelled form. Summed up: as §2
Amyloid-beta precursor protein (Homo sapiens), sequence (P05067 whole entry): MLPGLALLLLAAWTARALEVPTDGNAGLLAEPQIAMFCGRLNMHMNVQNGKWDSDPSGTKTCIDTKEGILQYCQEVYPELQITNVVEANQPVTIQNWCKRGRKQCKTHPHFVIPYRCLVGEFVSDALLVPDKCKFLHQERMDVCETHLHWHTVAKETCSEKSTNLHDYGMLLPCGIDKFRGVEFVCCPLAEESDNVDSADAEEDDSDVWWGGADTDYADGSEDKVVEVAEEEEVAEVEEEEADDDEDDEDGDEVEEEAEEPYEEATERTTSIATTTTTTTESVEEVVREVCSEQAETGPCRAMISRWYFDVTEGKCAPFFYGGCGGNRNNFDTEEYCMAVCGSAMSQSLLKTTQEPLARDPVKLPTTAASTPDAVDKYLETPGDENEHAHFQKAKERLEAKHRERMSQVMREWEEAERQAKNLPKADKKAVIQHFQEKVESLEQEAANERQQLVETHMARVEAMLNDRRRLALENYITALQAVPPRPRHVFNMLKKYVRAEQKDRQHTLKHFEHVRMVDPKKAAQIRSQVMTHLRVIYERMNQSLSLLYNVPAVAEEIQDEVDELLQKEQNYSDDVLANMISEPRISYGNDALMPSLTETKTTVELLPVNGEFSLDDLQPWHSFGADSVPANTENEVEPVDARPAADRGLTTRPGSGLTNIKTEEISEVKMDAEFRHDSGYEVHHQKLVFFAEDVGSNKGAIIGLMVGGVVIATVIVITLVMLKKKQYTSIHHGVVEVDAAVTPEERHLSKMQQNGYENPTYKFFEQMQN

For `CN(C)c1ccc(/C=C/C(=O)/C=C/c2ccc(I)cc2)cc1`, the Ki (usually the dissociation constant of the complex between target and ligand, obtained from inhibition or displacement) in experiment [1] was 0.9 nM. Besides, the result in experiment [2], in experiment [3], in experiment [4] and in experiment [5] was Active.

For `CNc1ccc(/C=C/C(=O)/C=C/c2ccc(OCCOCCOCCF)cc2)cc1`, the affinity in experiment [1], expressed as Ki, was 8.6 nM. The outcome in experiment [6], in experiment [7] and in experiment [8] was Active.
